Reference: ChEMBL document CHEMBL1155379, “Effect of 3'-end capping of aptamer with various 2',4'-bridged nucleotides: Enzymatic post-modification toward a practical use of polyclonal aptamers” (Bioorg Med Chem Lett, 2010)

Experiments:
[1] = Chemical stability in presence of snake venom phosphodiesterase 1 assessed as oligonucleotide degradation after 120 mins by PAGE; type: physicochemical; conditions: 2 h
[2] = molecular target: Prothrombin (Homo sapiens, UniProt P00734); experiment: Binding affinity to human thrombin after 30 mins by non-equilibrium capillary electrophoresis
Method in brief: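 Capillary electrophoresis of aptamer–thrombin mixtures: aptamer 1 nM with thrombin 4 nM in 20 mM Tris-HCl (1 mM MgCl2) pH 7.4 sample buffer; running buffer 100 mM sodium borate pH 8.35; separation +12 kV, injection 0.5 psi × 7.8 s. Kd derived from binding saturation curves over varied thrombin concentrations.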

Row | Structure (SMILES) | Stability [1] | Kd [2]
1 | C=C1NC(=O)C(C)=CN1[C@H]1C[C@H](OP(=O)(O)OC[C@H]2O[C@@H](n3cnc4c(=O)[nH]c(N)nc43)[C@H](O)[C@@H]2OP(=O)(O)OC[C@H]2O[C@@H](n3cnc4c(N)ncnc43)[C@H](O)[C@@H]2OP(=O)(O)OC[C@H]2O[C@@H](n3ccc(N)nc3=O)[C@H](O)[C@@H]2OP(=O)(O)OC[C@H]2O[C@@H](n3cc(C)c(=O)[nH]c3=O)C[C@@H]2OP(=O)(O)OC[C@@]23CO[C@@H]([C@H](n4cc(C)c(=O)[nH]c4=O)O2)[C@@H]3O)[C@@H](COP(=O)(O)O[C@H]2[C@@H](O)[C@H](n3cnc4c(=O)[nH]c(N)nc43)O[C@@H]2COP(=O)(O)O[C@H]2[C@@H](O)[C@H](n3cnc4c(=O)[nH]c(N)nc43)O[C@@H]2COP(=O)(O)O[C@H]2[C@@H](O)[C@H](n3cnc4c(=O)[nH]c(N)nc43)O[C@@H]2COP(=O)(O)O[C@H]2[C@@H](O)[C@H](n3cnc4c(=O)[nH]c(N)nc43)O[C@@H]2COP(=O)(O)O[C@H]2C[C@H](n3cc(C)c(=O)[nH]c3=O)O[C@@H]2COP(=O)(O)O[C@H]2C[C@H](n3cc(C)c(=O)[nH]c3=O)O[C@@H]2COP(=O)(O)O[C@H]2[C@@H](O)[C@H](n3cnc4c(=O)[nH]c(N)nc43)O[C@@H]2COP(=O)(O)O[C@H]2[C@@H](O)[C@H](n3cnc4c(=O)[nH]c(N)nc43)O[C@@H]2COP(=O)(O)O[C@H]2[C@@H](O)[C@H](n3cnc4c(N)ncnc43)O[C@@H]2COP(=O)(O)O[C@H]2[C@@H](O)[C@H](n3ccc(N)nc3=O)O[C@@H]2COP(=O)(O)O[C@H]2[C@@H](O)[C@H](n3cnc4c(=O)[nH]c(N)nc43)O[C@@H]2COP(=O)(O)O[C@H]2[C@@H](O)[C@H](n3cnc4c(=O)[nH]c(N)nc43)O[C@@H]2COP(=O)(O)O[C@H]2[C@@H](O)[C@H](n3cnc4c(=O)[nH]c(N)nc43)O[C@@H]2COP(=O)(O)O[C@H]2[C@@H](O)[C@H](n3cnc4c(N)ncnc43)O[C@@H]2COP(=O)(O)O[C@H]2C[C@H](n3cc(C)c(=O)[nH]c3=O)O[C@@H]2COP(=O)(O)O[C@H]2[C@@H](O)[C@H](n3cnc4c(=O)[nH]c(N)nc43)O[C@@H]2COP(=O)(O)O[C@H]2[C@@H](O)[C@H](n3cnc4c(=O)[nH]c(N)nc43)O[C@@H]2COP(=O)(O)O[C@H]2C[C@H](n3cc(C)c(=O)[nH]c3=O)O[C@@H]2COP(=O)(O)O[C@H]2[C@@H](O)[C@H](n3cnc4c(=O)[nH]c(N)nc43)O[C@@H]2COP(=O)(O)O[C@H]2[C@@H](O)[C@H](n3ccc(N)nc3=O)O[C@@H]2COP(=O)(O)O[C@H]2[C@@H](O)[C@H](n3ccc(N)nc3=O)O[C@@H]2COP(=O)(O)O[C@H]2C[C@H](n3cc(C)c(=O)[nH]c3=O)O[C@@H]2COP(=O)(O)O[C@H]2[C@@H](O)[C@H](n3cnc4c(=O)[nH]c(N)nc43)O[C@@H]2COP(=O)(O)O[C@H]2[C@@H](O)[C@H](n3cnc4c(N)ncnc43)O[C@@H]2COc2ccc3c(c2)Oc2cc(O)ccc2C32OC(=O)c3ccccc32)O1 (some centres undefined) | Stable | 0.18 nM
2 | C=C1NC(=O)C(C)=CN1[C@H]1C[C@H](OP(=O)(O)OC[C@H]2O[C@@H](n3cnc4c(=O)[nH]c(N)nc43)[C@H](O)[C@@H]2OP(=O)(O)OC[C@H]2O[C@@H](n3cnc4c(N)ncnc43)[C@H](O)[C@@H]2OP(=O)(O)OC[C@H]2O[C@@H](n3ccc(N)nc3=O)[C@H](O)[C@@H]2OP(=O)(O)OC[C@H]2O[C@@H](n3cc(C)c(=O)[nH]c3=O)C[C@@H]2OP(=O)(O)OC[C@@]23COCO[C@@H]([C@H](n4cc(C)c(=O)[nH]c4=O)O2)[C@@H]3O)[C@@H](COP(=O)(O)O[C@H]2[C@@H](O)[C@H](n3cnc4c(=O)[nH]c(N)nc43)O[C@@H]2COP(=O)(O)O[C@H]2[C@@H](O)[C@H](n3cnc4c(=O)[nH]c(N)nc43)O[C@@H]2COP(=O)(O)O[C@H]2[C@@H](O)[C@H](n3cnc4c(=O)[nH]c(N)nc43)O[C@@H]2COP(=O)(O)O[C@H]2[C@@H](O)[C@H](n3cnc4c(=O)[nH]c(N)nc43)O[C@@H]2COP(=O)(O)O[C@H]2C[C@H](n3cc(C)c(=O)[nH]c3=O)O[C@@H]2COP(=O)(O)O[C@H]2C[C@H](n3cc(C)c(=O)[nH]c3=O)O[C@@H]2COP(=O)(O)O[C@H]2[C@@H](O)[C@H](n3cnc4c(=O)[nH]c(N)nc43)O[C@@H]2COP(=O)(O)O[C@H]2[C@@H](O)[C@H](n3cnc4c(=O)[nH]c(N)nc43)O[C@@H]2COP(=O)(O)O[C@H]2[C@@H](O)[C@H](n3cnc4c(N)ncnc43)O[C@@H]2COP(=O)(O)O[C@H]2[C@@H](O)[C@H](n3ccc(N)nc3=O)O[C@@H]2COP(=O)(O)O[C@H]2[C@@H](O)[C@H](n3cnc4c(=O)[nH]c(N)nc43)O[C@@H]2COP(=O)(O)O[C@H]2[C@@H](O)[C@H](n3cnc4c(=O)[nH]c(N)nc43)O[C@@H]2COP(=O)(O)O[C@H]2[C@@H](O)[C@H](n3cnc4c(=O)[nH]c(N)nc43)O[C@@H]2COP(=O)(O)O[C@H]2[C@@H](O)[C@H](n3cnc4c(N)ncnc43)O[C@@H]2COP(=O)(O)O[C@H]2C[C@H](n3cc(C)c(=O)[nH]c3=O)O[C@@H]2COP(=O)(O)O[C@H]2[C@@H](O)[C@H](n3cnc4c(=O)[nH]c(N)nc43)O[C@@H]2COP(=O)(O)O[C@H]2[C@@H](O)[C@H](n3cnc4c(=O)[nH]c(N)nc43)O[C@@H]2COP(=O)(O)O[C@H]2C[C@H](n3cc(C)c(=O)[nH]c3=O)O[C@@H]2COP(=O)(O)O[C@H]2[C@@H](O)[C@H](n3cnc4c(=O)[nH]c(N)nc43)O[C@@H]2COP(=O)(O)O[C@H]2[C@@H](O)[C@H](n3ccc(N)nc3=O)O[C@@H]2COP(=O)(O)O[C@H]2[C@@H](O)[C@H](n3ccc(N)nc3=O)O[C@@H]2COP(=O)(O)O[C@H]2C[C@H](n3cc(C)c(=O)[nH]c3=O)O[C@@H]2COP(=O)(O)O[C@H]2[C@@H](O)[C@H](n3cnc4c(=O)[nH]c(N)nc43)O[C@@H]2COP(=O)(O)O[C@H]2[C@@H](O)[C@H](n3cnc4c(N)ncnc43)O[C@@H]2COc2ccc3c(c2)Oc2cc(O)ccc2C32OC(=O)c3ccccc32)O1 (some centres undefined) | Stable | 0.27 nM
